Measurements reported in ChEMBL document CHEMBL1145530, “Synthesis and evaluation of isosteres of N-methyl indolo[3,2-b]-quinoline (cryptolepine) as new antiinfective agents” (Bioorg Med Chem, 2007).
≈ marks a conversion by molar mass, not a printed value. Calls of active or inactive are those of the source. The calls are words filed in the database; no cut-off is given here.

Assays:
[1] = tested on: Plasmodium falciparum; assay: Anti-infective activity against Plasmodium falciparum D6 infected red blood cells up to 4.76 ug/mL; assay type: functional
[2] = tested on: Mycobacterium intracellulare; assay: Antibacterial activity against Mycobacterium intracellular ATCC 23068; assay type: functional, organism-based
In short: (§1)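 Broth microdilution following modified NCCLS methods, Franzblau variant for M. intracellulare. DMSO samples serially diluted in saline and tested in duplicate. Inoculum set by 0.5 McFarland. Media: C. albicans SDB or RPMI 1640; C. neoformans SDB; A. fumigatus YM broth (MIC) or RPMI-1640 + 5% Alamar Blue (IC50); M. intracellulare 7H9/OADC + 5% Alamar Blue. Top final concentration 20 µg/mL.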

[3] = tested on: Vero; assay: Cytotoxicity against Vero cells; assay type: cell-based; details: Chlorocebus sabaeus
In short: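 VERO monkey kidney […] seeded at 25,000 cells/well and grown 24 h, then exposed to compound for 48 h, highest concentration 23.8 µg/ml. Viability by neutral red uptake. IC50 from growth-inhibition curves. DMSO as vehicle control.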

[4] = tested on: Leishmania donovani; assay: Antileishmanial activity against Leishmania donovani promastigotes; assay type: functional, organism-based
In short: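 L. donovani promastigotes from a 3-day culture in RPMI 1640 with 10% FCS, diluted to 5×10^5/mL. Drug dilutions made directly in the cell suspension. 48 h at 26 °C. Growth measured by Alamar Blue fluorescence at 544/590 nm. IC50 and IC90 from percent growth versus concentration.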

[5] = tested on: Candida albicans; assay: Antifungal activity against Candida albicans ATCC 90028; assay type: functional; in short: as §1
[6] = tested on: Aspergillus fumigatus; assay: Antifungal activity against Aspergillus fumigatus ATCC 90906; assay type: functional, organism-based; details: for MIC: in the assay text read “Antifungal” for “Antibacterial”; in short: as §1
[7] = tested on: Plasmodium falciparum; assay: Anti-infective activity against Plasmodium falciparum W2 in erythrocytes; assay type: functional, organism-based
[8] = tested on: Cryptococcus neoformans; assay: Antifungal activity against Cryptococcus neoformans ATCC 90113; assay type: functional, organism-based; in short: as §1
[9] = Anti-infective activity against Plasmodium falciparum D6 infected red blood cells; assay type: functional
[10] = tested on: Plasmodium falciparum; assay: Anti-infective activity against Plasmodium falciparum W2 in erythrocytes up to 4.76 ug/mL; assay type: functional, organism-based

Compound | IC50 [2] [µg/mL] | IC50 [4] [µg/mL] | MIC [5] [µg/mL] | MIC [6] [µg/mL] | IC50 [7] [µg/mL] | MIC [8] [µg/mL] | IC50 [9] [µg/mL] | IC50 [6] [µg/mL] | IC50 [8] [µg/mL] | Activity [1] | IC50 [3] [µg/mL] | Activity [10]
C[n+]1c2ccc(C(=O)O)cc2cc2sc3ccccc3c21.[I-] | 20 | 0.39 | > 20 | 10 | 4.5 | > 20 | – | – | – | inactive | 7 | –
C[C@@H]1[C@H](O)[C@@H](C)/C=C/C=C/C=C/C=C/C=C/C=C/C=C/[C@H](O[C@@H]2O[C@H](C)[C@@H](O)[C@H](N)[C@@H]2O)C[C@@H]2O[C@](O)(C[C@@H](O)C[C@@H](O)[C@H](O)CC[C@@H](O)C[C@@H](O)CC(=O)O[C@H]1C)C[C@H](O)[C@H]2C(=O)O [AMPHOTERICIN B] | – | – | 0.25 (≈ 0.271 µM) | – | – | 0.95 (≈ 1.03 µM) | – | 0.85 (≈ 0.92 µM) | – | – | – | –
C[n+]1c2ccccc2cc2sc3ccccc3c21.[I-] | > 20 | 0.35 | – | > 20 | 2 | – | 1.6 | – | – | – | > 23.8 | –
C[n+]1c2ccccc2cc2[nH]c3ccccc3c21.[I-] [CRYPTOLEPTINE IODIDE] | 15 | 0.23 | 2 | > 20 | 0.35 | – | 0.18 | – | – | – | 3.2 | –
[I-].c1ccc(CCCCC[n+]2cccc3sc4ccccc4c32)cc1 | 1.5 | 1.2 | > 20 | 20 | 0.22 | 20 | 0.27 | – | – | – | 20 | –
COc1ccc2c(c1)cc1sc3ccccc3c1[n+]2C.[I-] | > 20 | 0.6 | > 20 | 20 | 0.74 | – | 0.74 | – | 8 | – | > 23.8 | –
C[C@@H]1CC[C@H]2[C@@H](C)C(=O)O[C@@H]3O[C@@]4(C)CC[C@@H]1[C@]32OO4 [ARTEMISININ] | – | – | – | – | 0.02 (≈ 0.0708 µM) | – | 0.02 (≈ 0.0708 µM) | – | – | – | > 4.7 | –
C[n+]1c2ccc(Cl)cc2cc2sc3ccccc3c21.[I-] | > 20 | 0.42 | 2 | 4 | 2.8 | 15 | 4 | – | – | – | > 23.8 | –
C[n+]1cccc2sc3ccc([N+](=O)[O-])cc3c21.[I-] | > 20 | > 40 | > 20 | > 20 | 0.46 | > 20 | 0.4 | – | – | – | > 23.8 | –
C[n+]1c2ccc(C(N)=O)cc2cc2sc3ccccc3c21.[I-] | > 20 | 40 | > 20 | > 20 | – | > 20 | – | – | – | inactive | > 23.8 | inactive

Second part, led by results:

IC50 [2] [µg/mL] | IC50 [4] [µg/mL] | MIC [5] [µg/mL] | MIC [6] [µg/mL] | IC50 [7] [µg/mL] | MIC [8] [µg/mL] | IC50 [9] [µg/mL] | IC50 [6] [µg/mL] | IC50 [8] [µg/mL] | Compound | Activity [1] | IC50 [3] [µg/mL] | Activity [10]
> 20 | – | > 20 | > 20 | – | > 20 | – | – | – | C[n+]1c2c(cc3ccccc31)Cc1ccccc1-2.[I-] | – | – | –
15 | 3 | > 20 | > 20 | 0.2 | > 20 | 0.18 | – | – | CN(C)c1ccc2sc3ccc[n+](C)c3c2c1 | – | > 23.8 | –
– | 0.7 (≈ 2.06 µM) | – | – | – | – | – | – | – | N=C(N)c1ccc(OCCCCCOc2ccc(C(=N)N)cc2)cc1 [PENTAMIDINE] | – | – | –
> 20 | – | > 20 | > 20 | 1.2 | > 20 | 1.5 | – | – | C[n+]1cccc2sc3ccccc3c21.[I-] | – | > 23.8 | –
15 | 0.27 | 10 | – | 0.3 | > 20 | 0.34 | 6.5 | – | C[n+]1c2ccccc2cc2sc3ccccc3c21.O=S(=O)([O-])C(F)(F)F | – | > 23.8 | –
> 20 | 2.6 | > 20 | 20 | – | > 20 | – | – | – | C[n+]1c2ccc(C#N)cc2cc2sc3ccccc3c21.[I-] | inactive | > 23.8 | inactive
0.35 (≈ 1.06 µM) | – | – | – | – | – | – | – | – | O=C(O)c1cn(C2CC2)c2cc(N3CCNCC3)c(F)cc2c1=O [CIPROFLOXACIN] | – | – | –
– | – | – | – | – | – | 0.02 (≈ 0.0625 µM) | – | – | CCN(CC)CCCC(C)Nc1ccnc2cc(Cl)ccc12 (centres undefined) [CHLOROQUINE] | – | > 4.7 | –
> 20 | 2.2 | > 20 | – | 0.28 | > 20 | 0.28 | 15 | – | C[n+]1c2ccccc2cc2oc3ccccc3c21.[I-] | – | > 23.8 | –
